Test results published in ChEMBL document CHEMBL5344428, “Discovery, Crystallographic Studies, and Mechanistic Investigations of Novel Phenylalanine Derivatives Bearing a Quinazolin-4-one Scaffold as Potent HIV Capsid Modulators” (J Med Chem, 2023).

What was measured:
[1] = system: Human immunodeficiency virus 1; assay: Antiviral activity against HIV1 IIIB infected in human MT4 cells assessed as reduction in virus induced cytopathic effect measured after 5 days by MTT assay; type: functional, organism-based; details: Human immunodeficiency virus 1, IIIB, MT4, 120 h
Summary of the method: (§1)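 MT-4 cells were infected with HIV-1 IIIB or HIV-2 ROD, and cell viability was read by MTT. […] Each value was run in at least triplicate and averaged from at least three independent experiments.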

[2] = system: Human immunodeficiency virus 2; assay: Antiviral activity against HIV2 ROD infected in human MT4 cells assessed as reduction in virus induced cytopathic effect measured after 5 days by MTT assay; type: functional, organism-based; details: Human immunodeficiency virus 2, ROD, MT4, 120 h; summary of the method: as §1
[3] = biological target: Structural capsid protein (Human immunodeficiency virus 1) (UniProt Q76129); assay: Binding affinity to HIV-1 NL4.3 monomeric capsid protein assessed as Koff by SPR analysis; details: filed as modulator
Summary of the method: (§2)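 SPR binding of compound to monomeric or disulfide-stabilised hexameric HIV-1 CA NL4.3 protein; koff, residence time and KD derived from isotherms, monomer/hexamer ratio = KD monomer/KD hexamer. Triplicate, SD.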

[4] = biological target: Structural capsid protein (Human immunodeficiency virus 1) (UniProt Q76129); assay: Binding affinity to HIV-1 NL4.3 monomeric capsid protein assessed as residence time by SPR analysis; details: filed as modulator; summary of the method: as §2
[5] = biological target: Structural capsid protein (Human immunodeficiency virus 1) (UniProt Q76129); assay: Binding affinity to HIV-1 NL4.3 hexameric capsid protein assessed as Koff by SPR analysis; details: filed as modulator; summary of the method: as §2
[6] = biological target: Structural capsid protein (Human immunodeficiency virus 1) (UniProt Q76129); assay: Binding affinity to HIV-1 NL4.3 hexameric capsid protein assessed as residence time by SPR analysis; details: filed as modulator; summary of the method: as §2
[7] = system: Human immunodeficiency virus 1; assay: Antiviral activity against HIV1 NL4.3 infected in human U87.CD4.CXCR4 cells assessed as inhibition of early stage replication by measuring infection at 1 uM incubated for 48 hrs by microplate luminometer based single-round infection assay (reference value: 100.0 +/- 30.99%); type: functional; set-up: scale not given: the % may be the effect or the level left
[8] = system: Human immunodeficiency virus 1; assay: Antiviral activity against HIV1 NL4.3 infected in human U87.CD4.CXCR4 cells assessed as inhibition of late stage replication by measuring infection at 1 uM incubated for 48 hrs by microplate luminometer based single-round infection assay (reference value: 100.0 +/- 18.40%); type: functional; set-up: scale not given: the % may be the effect or the level left
[9] = Metabolic stability in human liver microsomes assessed as half-life at 1 uM incubated for 60 mins in presence of NADPH by LC-MS/MS analysis; type: ADME, Microsome
[10] = Metabolic stability in human liver microsomes assessed as intrinsic clearance at 1 uM incubated for 60 mins in presence of NADPH by LC-MS/MS analysis; type: ADME, Microsome
[11] = Metabolic stability in human liver assessed as intrinsic clearance at 1 uM incubated for 60 mins in presence of NADPH by LC-MS/MS analysis; type: ADME, tissue-based; details: read-out: CLH
Summary of the method: (§3)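 Human liver microsomes were used at a final 0.5 mg protein/mL, incubated 60 min with an NADPH regenerating system. The no-cofactor arm replaced NADPH with buffer. T1/2 came from linear regression of the kinetic data. CLint(mic) = (0.693/T1/2)/mg microsomal protein per mL. CLint(liver) was scaled by mg microsomal protein/g liver and g liver/kg body weight.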

[12] = Metabolic stability in human liver microsomes assessed as parent compound remaining at 1 uM incubated for 60 mins in presence of NADPH by LC-MS/MS analysis; type: ADME, Microsome; details: 1 h; summary of the method: as §3
[13] = Metabolic stability in human liver microsomes assessed as parent compound remaining at 1 uM incubated for 60 mins in absence of NADPH by LC-MS/MS analysis; type: ADME, Microsome; details: 1 h; summary of the method: as §3
[14] = system: Human immunodeficiency virus 1; assay: Antiviral activity against HIV-1 IIIB infected in human MT4 cells assessed as protection against virus induced cytopathic effect; type: functional, organism-based; details: Human immunodeficiency virus 1, IIIB; summary of the method: as §1
[15] = system: Human immunodeficiency virus 2; assay: Antiviral activity against HIV-2 ROD infected in human MT4 cells assessed as protection against virus induced cytopathic effect; type: functional, organism-based; details: Human immunodeficiency virus 2, ROD; summary of the method: as §1
[16] = Selectivity ratio of EC50 for antiviral activity against HIV1 IIIB infected in human MT4 cells to EC50 for antiviral activity against HIV2 ROD infected in human MT4 cells; type: toxicity, cell-based
Summary of the method: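 Ratio is EC50 against HIV-1 IIIB divided by EC50 against HIV-2 ROD. Both EC50 values come from MTT-read protection of infected MT-4 cells.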

[17] = Selectivity index, ratio of CC50 for cytotoxicity against human MT4 cells to EC50 for antiviral activity against HIV2 ROD infected in human MT4 cells; type: toxicity, cell-based; details: read-out: Ratio CC50/EC50
Summary of the method: (§4)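 SI is CC50 divided by EC50. CC50 comes from MTT viability of uninfected MT-4 cells. EC50 comes from MTT-read protection of MT-4 cells infected with HIV-1 IIIB or HIV-2 ROD. Each value was run in at least triplicate.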

[18] = Selectivity index, ratio of CC50 for cytotoxicity against human MT4 cells to EC50 for antiviral activity against HIV1 IIIB infected in human MT4 cells; type: toxicity, cell-based; details: read-out: Ratio CC50/EC50; summary of the method: as §4
[19] = system: MT4; assay: (§5) Cytotoxicity against human MT4 cells assessed as reduction in cell viability incubated for 5 days by MTT assay; type: toxicity, cell-based; details: mt4, 120 h, time 5 day
Summary of the method: (§6)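 Uninfected MT-4 cells were exposed to compound, and viability was read by the MTT method. […] Each value was run in at least triplicate and averaged from at least three independent experiments.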

[20] = Cytotoxicity against human MT4 cells assessed as reduction in cell viability; type: toxicity, cell-based; summary of the method: as §6
[21] = biological target: Human immunodeficiency virus type 1 reverse transcriptase (Human immunodeficiency virus 1) (UniProt Q72547); details: dose 100.0 nM
[22] = as §5; type: toxicity, cell-based; details: MT4 cells, time 5 day; summary of the method: as §6
[23] = biological target: T1, Structural capsid protein (Human immunodeficiency virus 1, UniProt Q76129); assay: Binding affinity to HIV-1 NL4.3 monomeric capsid protein assessed as dissociation constant by SPR analysis
[24] = biological target: T1, Structural capsid protein; assay: Binding affinity to HIV-1 NL4.3 hexameric capsid protein assessed as dissociation constant by SPR analysis
[25] = system: Human immunodeficiency virus 1; assay: Selectivity ratio of Kd for HIV-1 NL4.3 monomeric capsid protein to Kd for HIV-1 NL4.3 hexameric capsid protein; summary of the method: as §2
[26] = biological target: T1, Structural capsid protein; assay: Competitive binding affinity to HIV-1 NL4.3 hexameric capsid protein assessed as inhibition of CPSF6 binding to capsid protein by SPR analysis

Sequence of Structural capsid protein (Human immunodeficiency virus 1) (Q76129 as listed by the source): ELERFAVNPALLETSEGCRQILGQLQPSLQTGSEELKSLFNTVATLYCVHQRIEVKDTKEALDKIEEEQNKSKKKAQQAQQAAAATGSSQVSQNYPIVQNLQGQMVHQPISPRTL
T1 sequence (Q76129 whole entry): as the sequence (Q76129 as listed by the source) above

Row | Compound | EC50 [14] | EC50 [15] | Ratio EC50 [16] | selectivity ratio [17] | selectivity ratio [18] | CC50 [20] | other results
1 | COc1ccc(N(C)C(=O)[C@H](Cc2ccccc2)NC(=O)CN2CCN(S(=O)(=O)c3ccc(N)cc3)CC2=O)cc1 | 280 nM | 30 nM |  |  |  |  | EC50 [1]: 280 nM; EC50 [2]: 30 nM; K [3]: 13.4 s⁻¹; TIME [4]: 1.67e-05 h; K [5]: 2.04 s⁻¹; TIME [6]: 0.000133 h; Activity [7]: 0.092%; Activity [8]: 0.807%; t1/2 ([9]; microsomes, 1 h, 1 µM): 240 s; microsomal CLint at 1 µM ([10]; liver microsomes, read-out: CLH): 344 µL/min/mg; CLint scaled at 1 µM [11]: 309 mL/min/kg; Stability [12]: 0%; Stability [13]: 113.3%
2 | COc1ccc(-n2c([C@H](Cc3ccccc3)NC(=O)CN3CCN(S(=O)(=O)c4ccc([N+](=O)[O-])cc4)CC3=O)nc3ccccc3c2=O)cc1 |  |  | 2.65 | > 312 | > 119 |  | CC50 [19]: > 179000 nM; EC50 [1]: 1510 nM; EC50 [2]: 570 nM
3 | COc1ccc(N(C)C(=O)[C@H](Cc2cc(F)cc(F)c2)NC(=O)CN2CCN(S(=O)(=O)c3ccccc3N)CC2)cc1 | 520 nM | 140 nM | 3.71 | 454 | 122 | 63600 nM | 
4 | COc1ccc(N(C)C(=O)[C@H](Cc2cc(F)cc(F)c2)NC(=O)CN2CCN(S(=O)(=O)c3ccc(NC(C)=O)cc3)CC2)cc1 | 210 nM | 30 nM | 7 | 3050 | 436 | 91600 nM | 
5 | O=C(CN1CCN(S(=O)(=O)c2ccc([N+](=O)[O-])cc2)CC1)N[C@@H](Cc1cc(F)cc(F)c1)c1nc2ccccc2c(=O)n1-c1ccc(S(=O)(=O)N2CCS(=O)(=O)CC2)cc1 |  |  | 1.54 | > 70.6 | > 45.6 |  | CC50 [19]: > 139000 nM; EC50 [1]: 3040 nM; EC50 [2]: 1970 nM
6 | COc1ccc(N(C)C(=O)[C@H](Cc2cc(F)cc(F)c2)NC(=O)CN2CCN(S(=O)(=O)c3ccc(N)cc3)CC2)cc1 | 120 nM | 50 nM | 2.4 | 2340 | 977 | 117000 nM | 
7 | COc1ccc(N(C)C(=O)[C@H](Cc2cc(F)cc(F)c2)NC(=O)CN2CCN(S(=O)(=O)c3ccccc3)CC2)cc1 | 200 nM | 100 nM | 2 | 1140 | 570 | 114000 nM | 
8 | COc1ccc(N(C)C(=O)[C@H](Cc2cc(F)cc(F)c2)NC(=O)CN2CCN(S(=O)(=O)c3cccc(N)c3)CC2)cc1 | 160 nM | 110 nM | 1.45 | 987 | 679 | 109000 nM | 
9 | COc1ccc(N(C)C(=O)[C@H](Cc2cc(F)cc(F)c2)NC(=O)CN2CCN(S(=O)(=O)c3ccccc3[N+](=O)[O-])CC2)cc1 | 2840 nM | 1190 nM | 2.39 | 79.7 | 33.4 | 94900 nM | 
10 | O=C(O)Cc1ccccc1Nc1c(Cl)cccc1Cl [DICLOFENAC] |  |  |  |  |  |  | CLint scaled at 1 µM [11]: 280 mL/min/kg
11 | Cc1cc(/C=C/C#N)cc(C)c1Nc1ccnc(Nc2ccc(C#N)cc2)n1 |  |  |  |  |  |  | inhibition [21]: 50%
12 | COc1ccc(N(C)C(=O)[C@H](Cc2cc(F)cc(F)c2)NC(=O)CN2CCN(S(=O)(=O)c3cccc(F)c3)CC2)cc1 | 240 nM | 120 nM | 2 | > 1690 | > 843 | > 202000 nM | 
13 | COc1ccc(N(C)C(=O)[C@H](Cc2cc(F)cc(F)c2)NC(=O)CN2CCN(S(=O)(=O)c3ccc(C)cc3)CC2)cc1 | 910 nM | 120 nM | 7.58 | > 1700 | > 224 | > 204000 nM | 
14 | COc1ccc(N(C)C(=O)[C@H](Cc2cc(F)cc(F)c2)NC(=O)CN2CCN(S(=O)(=O)c3ccc(Cl)cc3)CC2)cc1 | 930 nM | 440 nM | 2.11 | 20.6 | 9.73 | 9050 nM | 
15 | COc1ccc(N(C)C(=O)[C@H](Cc2cc(F)cc(F)c2)NC(=O)CN2CCN(S(=O)(=O)c3ccccc3F)CC2)cc1 | 180 nM | 90 nM | 2 | 2010 | 1000 | 181000 nM | 
16 | COc1ccc(N(C)C(=O)[C@H](Cc2cc(F)cc(F)c2)NC(=O)CN2CCN(S(=O)(=O)c3ccc(Br)cc3)CC2)cc1 | 860 nM | 350 nM | 2.46 | 37.8 | 15.4 | 13200 nM | 
17 | COc1ccc(N(C)C(=O)[C@H](Cc2ccccc2)NC(=O)Cc2c(C)[nH]c3ccccc23)cc1 | 750 nM | 4160 nM |  |  |  |  | CC50 at 120 h [22]: > 32300 nM; EC50 [1]: 800 nM; EC50 [2]: 2220 nM; K [3]: 1.58 s⁻¹; TIME [4]: 0.000183 h; Kd [23]: 969 nM; K [5]: 0.036 s⁻¹; TIME [6]: 0.00772 h; Kd [24]: 47 nM; Selectivity ratio [25]: 20.6; Activity [7]: 0.07%; Activity [8]: 4.185%; IC50 [26]: 26.6 nM; half-life at 1 µM ([9]; liver microsomes): 42 s; CLH ([10]; microsomes, 1 h, 1 µM): 2114.6 µL/min/mg; Stability [12]: 0%; Stability [13]: 106.1%
